How the values were obtained:
[1] = test system: SA11 rotavirus; assay: Rotavirus; assay type: cell-based, rotavirus SA11 (primate G3); conditions: MA104, in Primates, 24 h, read-out: ED50, rotavirus (SA11) replication, MA104 cells, TCID50 titers at 24 hr post infection, average of at least 3 independent tests
[2] = test system: SA11 rotavirus; assay: Pre-treatment of SA11 rotavirus with compound; assay type: cell-based, rotavirus SA11 (primate G3); conditions: pre-treatment with compound at 100 M (so in the source), 37 °C for 2 hrs
[3] = test system: Huh-7 cells; assay: Lipid droplet development in Huh-7 cells; assay type: cell-based, human; conditions: various concentrations
Procedure, shortened: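 Spontaneous lipid droplet formation in confluent Huh-7 cells given various concentrations of test compound or 0.1% DMSO mock for 72 hr. Medium then replaced with NBD-cholesterol (1 μg/ml) medium for a further 12 hr. Cells fixed in 4% formaldehyde for 10 min, PBS-washed, and fluorescence viewed by microscopy. Untreated 1-day-old and 4-day-old cells served as references.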

[4] = test system: SA11 rotavirus; assay: Rotavirus; assay type: cell-based, rotavirus SA11 (primate G3); conditions: SA11, MOI of 2, 12 hr post infection
Procedure, shortened: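 Confluent MA104 monolayers inoculated 1 hr, PBS-washed, then held in MEM with test compound (below 50 μM; below 20 μM for some) or 0.1% DMSO plus trypsin 1 μg/ml. At 12 hr, IFA: methanol fix (RT, 30 min), anti-VP6 mAb, FITC anti-mouse IgG. Western: lysates sonicated, 10% gel, anti-VP6 with β-actin loading control, chemiluminescent detection.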

| EC50 [1] [µM] | Compound | effect of pre-treatment of SA11 rotavirus on viral titer (virucidal effect) [2] | suppression of increase in lipid droplets [3] | anti-rotaviral effects by Western blot analysis and IFA [4] |
| --- | --- | --- | --- | --- |
| 11.3 to 28.5 | C=C1C(=O)O[C@H](CCCCCCCC)[C@H]1C(=O)O [C75] |  |  |  |
| 11.3 to 28.5 | C=C(C)[C@@H]1CC[C@]2(C(=O)O)CC[C@]3(C)[C@H](CC[C@@H]4[C@@]5(C)CC[C@H](O)C(C)(C)[C@@H]5CC[C@]43C)[C@@H]12 [Betulinic acid, betulinic acid] |  |  |  |
|  | CCC/C=C/C/C=C/C=C/C=N/NN=O [Triacsin C] | did not affect the viral titer | dose-dependent | confirmed |
|  | CCC/C=C/C/C=C/C=C/C=N/N1CCCS1(=O)=O [1ba, 2-[(2E,4E,7E)-Undeca-2,4,7-trienylideneamino]-1,1-dioxo-1-isothiazolidine] |  | dose-dependent | confirmed |
|  | CCC/C=C/C/C=C/C=C/CNc1ccc(C(=O)O)cc1 [1e, 4-((2E,4E,7E)-Undeca-2,4,7-trienylamino)benzoic acid] | did not affect the viral titer | dose-dependent | confirmed |
| 11.3 to 28.5 | CCCCCCCCCCCCCCCCNc1ccc(C(=O)O)cc1 [PHB, hexadecylamino-p-amino benzoic acid] |  |  |  |

Reference: article PMC3312795 (European Journal of Medicinal Chemistry, 2012)
